Columns and labels:
[1] = biological target: T1, Sterol O-acyltransferase, Soat (Rattus norvegicus) (UniProt Q7TQM4+O70536); assay: Percentage reduction in total cholesterol level at >1 mg/kg; type: functional, organism-based
How it was run: (§1)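 Cholesterol-fed rats given compound orally as a dietary admixture in a cholesterol-enriched diet. Plasma total cholesterol compared with control and reported as percent reduction at the dose, or as ED50, the dose reducing plasma total cholesterol by 50% of the control value.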

O-acyltransferase = O-acyltransferase (Oryctolagus cuniculus, UniProt G1SFD9); assay: In vitro inhibitory activity against Acyl coenzyme A:cholesterol acyltransferase (ACAT) in rabbit intestinal microsomes; design: species or system Intestine
Sequence of O-acyltransferase (G1SFD9 1-524): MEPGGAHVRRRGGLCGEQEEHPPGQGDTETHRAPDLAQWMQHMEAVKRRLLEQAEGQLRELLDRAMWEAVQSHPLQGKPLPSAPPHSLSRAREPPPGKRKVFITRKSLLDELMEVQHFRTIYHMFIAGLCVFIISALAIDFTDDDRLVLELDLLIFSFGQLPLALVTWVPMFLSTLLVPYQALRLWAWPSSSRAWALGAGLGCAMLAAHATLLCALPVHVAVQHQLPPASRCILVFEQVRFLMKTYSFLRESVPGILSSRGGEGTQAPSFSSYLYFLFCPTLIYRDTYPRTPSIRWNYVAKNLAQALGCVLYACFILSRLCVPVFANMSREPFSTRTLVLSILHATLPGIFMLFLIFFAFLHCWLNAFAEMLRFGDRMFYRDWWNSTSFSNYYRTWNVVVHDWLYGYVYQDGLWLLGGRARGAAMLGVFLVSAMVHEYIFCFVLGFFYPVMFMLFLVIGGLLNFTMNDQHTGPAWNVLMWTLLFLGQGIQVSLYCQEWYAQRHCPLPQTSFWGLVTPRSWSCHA
How it was run: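 Enzyme source was mucosal microsomes from small intestine of cholesterol-fed rabbits, incubated with [1-¹⁴C]oleoyl-CoA (Heider method, minor modifications).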

[2] = biological target: T1, Sterol O-acyltransferase, Soat (Rattus norvegicus); assay: Effective dose to reduce plasma total cholesterol level by 50% of the control value in cholesterol fed rats; type: functional; how it was run: as §1
Rattus norvegicus [3] = assay: Compound was evaluated for percent reduction in total cholesterol level at <0.32 mg/kg; type: functional; how it was run: as §1
[4] = biological target: T1, Sterol O-acyltransferase, Soat (Rattus norvegicus); assay: Percentage reduction in total cholesterol level at <1 mg/kg; type: functional, organism-based; how it was run: as §1
Rattus norvegicus [5] = assay: Compound was evaluated for percent reduction in total cholesterol level at >0.1 mg/kg; type: functional; how it was run: as §1

SMILES | Reduction [1] | IC50 (O-acyltransferase) | ED50 [2] | Reduction (Rattus norvegicus [3]) | Reduction [4] | Reduction (Rattus norvegicus [5])
Cc1cc(C)c(NC(=O)N(Cc2cccc(-c3ccnn3C)c2)C2CCCCCC2)c(C)c1 | 34% | 35 nM | > 1 mg/kg | – | – | –
Cc1cc(C)c(NC(=O)N(Cc2ccc(-c3cccs3)cc2)C2CCCCCC2)c(C)c1 | – | 22 nM | 0.28 mg/kg | – | – | –
Cc1cc(C)c(NC(=O)N(Cc2ccc(N3CCN(C)CC3)cc2)C2CCCCCC2)c(C)c1 | 23% | 57 nM | > 1 mg/kg | – | – | –
CSc1cc(C)nc(SC)c1NC(=O)N(Cc1ccccc1)Cc1ccc(-c2cc[nH]n2)cc1 | – | 55 nM | < 0.32 mg/kg | 58% | – | –
CSc1cc(C)nc(SC)c1NC(=O)N(Cc1ccccc1)Cc1cccc(-c2ccn(C)n2)c1 | – | 73 nM | < 1 mg/kg | – | 77% | –
Cc1cc(C)c(NC(=O)N(Cc2ccc(-c3cc[nH]n3)cc2)C2CCCCCC2)c(C)c1 | 17% | 52 nM | > 1 mg/kg | – | – | –
Cc1cc(C)c(NC(=O)N(Cc2ccc(-c3cccnc3)cc2)C2CCCCCC2)c(C)c1 | – | 130 nM | 0.58 mg/kg | – | – | –
CN(C)c1ccc(CN(Cc2cccc(-c3cc[nH]n3)c2)C(=O)Nc2c(F)cc(F)cc2F)cc1 | – | 12 nM | < 0.32 mg/kg | 68% | – | –
Cc1cc(C)c(NC(=O)N(Cc2cccc(-c3nnn(C)n3)c2)C2CCCCCC2)c(C)c1 | – | 100 nM | < 1 mg/kg | – | 84% | –
Cc1cc(C)c(NC(=O)N(Cc2ccc(-c3n[nH]c(C)n3)cc2)C2CCCCCC2)c(C)c1 | 17% | 120 nM | > 1 mg/kg | – | – | –
Cc1cc(C)c(NC(=O)N(Cc2ccc(-n3nccn3)cc2)C2CCCCCC2)c(C)c1 | 11% | 130 nM | > 1 mg/kg | – | – | –
Cc1cc(C)c(NC(=O)N(Cc2ccc(-c3ccccc3)nc2)C2CCCCCC2)c(C)c1 | – | 260 nM | – | – | – | –
Cc1cc(C)c(NC(=O)N(Cc2ccc(-c3cnco3)cc2)C2CCCCCC2)c(C)c1 | 13% | 200 nM | > 1 mg/kg | – | – | –
Cc1cc(C)c(NC(=O)N(Cc2ccc(-c3ccnn3C)cc2)C2CCCCCC2)c(C)c1 | – | 24 nM | < 1 mg/kg | – | 64% | –
CSc1cc(C)nc(SC)c1NC(=O)N(Cc1ccc(-c2cc[nH]n2)cc1)C1CCCCCC1 | – | 100 nM | < 0.32 mg/kg | 77% | – | –
Cc1cc(C)c(NC(=O)N(Cc2ccc(-n3cncn3)cc2)C2CCCCCC2)c(C)c1 | 19% | 26 nM | > 1 mg/kg | – | – | –
O=C(Nc1c(F)cc(F)cc1F)N(Cc1ccc(-c2ccccn2)cc1)C1CCCCCC1 | 30% | 25 nM | > 1 mg/kg | – | – | –
Cc1cc(C)c(NC(=O)N(Cc2cccc(-c3ccn(C)n3)c2)C2CCCCCC2)c(C)c1 | – | 42 nM | < 1 mg/kg | – | 78% | –
COc1cccc(CN(Cc2cccc(-c3cc[nH]n3)c2)C(=O)Nc2c(SC)cc(C)nc2SC)c1 | – | – | > 0.1 mg/kg | – | – | 13%
CSc1cc(C)nc(SC)c1NC(=O)N(Cc1ccc(F)cc1)Cc1cccc(-c2cc[nH]n2)c1 | – | 250 nM | < 0.1 mg/kg | – | – | –
Cc1cc(C)c(NC(=O)N(Cc2ccc(-c3ccccn3)cc2)C2CCCCCC2)c(C)c1 | 46% | 33 nM | > 1 mg/kg | – | – | –
Cc1cc(C)c(NC(=O)N(Cc2cccc(-c3nnnn3C)c2)C2CCCCCC2)c(C)c1 | 26% | – | > 1 mg/kg | – | – | –
O=C(Nc1c(F)cc(F)cc1F)N(Cc1ccc(F)cc1)Cc1cccc(-c2cc[nH]n2)c1 | – | – | < 0.32 mg/kg | 64% | – | –
Cc1cc(C)c(NC(=O)N(Cc2cccc(-c3cc[nH]n3)c2)C2CCCC2)c(C)c1 | – | 22 nM | < 1 mg/kg | – | 76% | –
Cc1cc(C)c(NC(=O)N(Cc2ccc(-c3ccsc3)cc2)C2CCCCCC2)c(C)c1 | – | 19 nM | 0.51 mg/kg | – | – | –
CCCCCCCN(Cc1ccc(CC(C)(C)C)cc1)C(=O)Nc1ccc(F)cc1F | – | – | 5 mg/kg | – | – | –
CSc1cc(C)nc(SC)c1NC(=O)N(Cc1ccccc1)Cc1cccc(-c2cc[nH]n2)c1 | – | 99 nM | 0.046 mg/kg | – | – | –

SMILES | Reduction [1] | IC50 (O-acyltransferase) | ED50 [2] | Reduction (Rattus norvegicus [3]) | Reduction [4] | Reduction (Rattus norvegicus [5])
Cc1cc(C)c(NC(=O)N(Cc2ccc(-n3cccc3)cc2)C2CCCCCC2)c(C)c1 | – | 28 nM | < 1 mg/kg | – | 51% | –
Cc1cc(C)c(NC(=O)N(Cc2cccc(-c3nn[nH]n3)c2)C2CCCCCC2)c(C)c1 | – | > 1000 nM | – | – | – | –
CSc1cc(C)nc(SC)c1NC(=O)N(Cc1ccccc1)Cc1cccc(-c2ccnn2C)c1 | – | 28 nM | < 1 mg/kg | – | 88% | –
Cc1cc(C)c(NC(=O)N(Cc2cc(-c3ccccc3)on2)C2CCCCCC2)c(C)c1 | 28% | 61 nM | > 1 mg/kg | – | – | –
CSc1cc(C)nc(SC)c1NC(=O)N(Cc1ccccc1)Cc1ccc(-c2cnn(C)c2)cc1 | – | – | > 0.1 mg/kg | – | – | 29%
Cc1cc(C)c(NC(=O)N(Cc2cc(-c3ccccc3)[nH]n2)C2CCCCCC2)c(C)c1 | – | 520 nM | – | – | – | –
Cc1cc(C)c(NC(=O)N(Cc2cccc(-c3cc[nH]n3)c2)C2CCCCC2)c(C)c1 | – | 39 nM | 0.12 mg/kg | – | – | –
Cc1cc(C)c(NC(=O)N(Cc2cccc(-n3cccc3)c2)C2CCCCCC2)c(C)c1 | – | 20 nM | 0.17 mg/kg | – | – | –
Cc1cc(C)c(NC(=O)N(Cc2cccc(-c3csc(C)n3)c2)C2CCCCCC2)c(C)c1 | – | 180 nM | – | – | – | –
Cc1cc(C)c(NC(=O)N(Cc2ccc(-c3ccccc3)s2)C2CCCCCC2)c(C)c1 | – | 46 nM | < 1 mg/kg | – | 60% | –
O=C(Nc1c(F)cc(F)cc1F)N(Cc1ccc(-n2cccc2)cc1)C1CCCCCC1 | 21% | 27 nM | > 1 mg/kg | – | – | –
Cc1cc(C)c(NC(=O)N(Cc2cccc(-c3cn[nH]c3)c2)C2CCCCCC2)c(C)c1 | – | 38 nM | 0.19 mg/kg | – | – | –
Cc1cc(C)c(NC(=O)N(Cc2cc(-c3ccccc3)cs2)C2CCCCCC2)c(C)c1 | – | 36 nM | < 1 mg/kg | – | 69% | –
CSc1cc(C)nc(SC)c1NC(=O)N(Cc1ccc(Oc2ccc(F)cc2)cc1)C1CCCCCC1 | – | 30 nM | 0.034 mg/kg | – | – | –
Cc1cc(C)c(NC(=O)N(Cc2ccc(-c3cnn(C)c3)cc2)C2CCCCCC2)c(C)c1 | – | 47 nM | 0.31 mg/kg | – | – | –
Cc1cc(C)c(NC(=O)N(Cc2ccc(-c3cn[nH]c3)cc2)C2CCCCCC2)c(C)c1 | 8% | 270 nM | > 1 mg/kg | – | – | –
CSc1cc(C)nc(SC)c1NC(=O)N(Cc1ccccc1)Cc1ccc(-c2ccnn2C)cc1 | – | 27 nM | < 0.32 mg/kg | 86% | – | –
Cc1cc(C)c(NC(=O)N(Cc2ccc(-n3ccnn3)cc2)C2CCCCCC2)c(C)c1 | 19% | 42 nM | > 1 mg/kg | – | – | –
CSc1cc(C)nc(SC)c1NC(=O)N(Cc1ccc(N(C)C)cc1)Cc1cccc(-c2cc[nH]n2)c1 | – | 72 nM | < 0.1 mg/kg | – | – | –
COc1ccc(CN(Cc2cccc(-c3cc[nH]n3)c2)C(=O)Nc2c(SC)cc(C)nc2SC)cc1 | – | 200 nM | < 0.1 mg/kg | – | – | –
O=C(Nc1c(F)cc(F)cc1F)N(Cc1ccc(-c2cccs2)cc1)C1CCCCCC1 | 33% | 18 nM | > 1 mg/kg | – | – | –
Cc1cc(C)c(NC(=O)N(Cc2ccccc2)Cc2cccc(-c3cc[nH]n3)c2)c(C)c1 | 36% | 21 nM | > 1 mg/kg | – | – | –
Cc1cc(C)c(NC(=O)N(Cc2cccc(-c3c[nH]cn3)c2)C2CCCCCC2)c(C)c1 | – | – | < 1 mg/kg | – | 84% | –
Cc1cc(C)c(NC(=O)N(Cc2cccc(-c3cnn(C)c3)c2)C2CCCCCC2)c(C)c1 | – | 44 nM | < 1 mg/kg | – | 74% | –
Cc1cc(C)c(NC(=O)N(Cc2ccc(-c3ccccc3)o2)C2CCCCCC2)c(C)c1 | – | 44 nM | < 1 mg/kg | – | 68% | –
Cc1cc(C)c(NC(=O)N(Cc2ccc(-n3ccnc3)cc2)C2CCCCCC2)c(C)c1 | 26% | 47 nM | > 1 mg/kg | – | – | –
O=C(Nc1c(F)cc(F)cc1F)N(Cc1ccccc1)Cc1cccc(-c2cc[nH]n2)c1 | – | 14 nM | 0.096 mg/kg | – | – | –
